Converted amounts (≈) assume the structure as drawn. The source made the active and inactive calls. The calls are words filed in the database; no cut-off is given here.
How the values were obtained:
Staphylococcus aureus [1] = assay: Antibacterial activity against methicillin-resistant Staphylococcus aureus C14 measured after overnight incubation by broth double-dilution method; type: functional
Method in brief: (§1)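 MIC by broth double-dilution in liquid Mueller-Hinton medium. Values are reported in µg/mL.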

Staphylococcus aureus [2] = assay: Antibacterial activity against methicillin-resistant Staphylococcus aureus G12 measured after overnight incubation by broth double-dilution method; type: functional; method in brief: as §1
Staphylococcus aureus [3] = assay: Antibacterial activity against methicillin-resistant Staphylococcus aureus BRS3 measured after overnight incubation by broth double-dilution method; type: functional; method in brief: as §1
Staphylococcus aureus [4] = assay: Antibacterial activity against methicillin-resistant Staphylococcus aureus S17 measured after overnight incubation by broth double-dilution method; type: functional; method in brief: as §1
Staphylococcus aureus [5] = assay: Antibacterial activity against methicillin-resistant Staphylococcus aureus C2 measured after overnight incubation by broth double-dilution method; type: functional; method in brief: as §1
Mus musculus = species: Mus musculus; assay: Cytotoxicity against mouse RBCs assessed as hemolysis at 0.24 to 31.2 ug/ml measured after 1 hr; type: toxicity; details: erythrocyte
Method in brief: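 Murine red blood cells were exposed to compounds at various concentrations, with amikacin as a control. Percent hemolysis was scored against untreated cells (0%) and 1% Triton X (100%).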

Pseudomonas aeruginosa = assay: Antibacterial activity against Pseudomonas aeruginosa ATCC 27853 measured after overnight incubation by broth double-dilution method; type: functional
Method in brief: (§2)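 MIC by broth double-dilution in Mueller-Hinton medium. Re-testing at the time-kill inoculum used 1×10^6 CFU/mL.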

Enterobacter cloacae = assay: Antibacterial activity against Enterobacter cloacae ATCC 13047 measured after overnight incubation by broth double-dilution method; type: functional; details: subsp. cloacae ATCC 13047; method in brief: as §1
Staphylococcus aureus [6] = assay: Antibacterial activity against methicillin-resistant Staphylococcus aureus 1 measured after overnight incubation by broth double-dilution method; type: functional; method in brief: as §1
Staphylococcus aureus [7] = assay: Antibacterial activity against methicillin-resistant Staphylococcus aureus NRS51 measured after overnight incubation by broth double-dilution method; type: functional; method in brief: as §1
Staphylococcus aureus [8] = assay: Antibacterial activity against methicillin-resistant Staphylococcus aureus ATCC 33591 measured after overnight incubation by broth double-dilution method; type: functional; method in brief: as §1
[9] = test system: Staphylococcus epidermidis; assay: Antibiofilm activity against Staphylococcus epidermidis ATCC 35984 assessed as reduction of biofilm at […] ug/ml measured after 24 hrs by crystal violet staining based method relative to control; type: functional, RP62A; design: scale not given: the % may be the effect or the level left
Staphylococcus aureus [10] = assay: Antibacterial activity against methicillin-sensitive Staphylococcus aureus ATCC 29213 measured after overnight incubation by broth double-dilution method; type: functional; method in brief: as §1
[11] = Cytotoxicity against HEK293 cells assessed as cell death up to 10 ug/ml measured after 24 hrs by resazurin dye-based fluorescence analysis relative to untreated control; type: toxicity; details: human, hek293, 24 h
Staphylococcus aureus [12] = assay: Antibacterial activity against methicillin-resistant Staphylococcus aureus NRS4 measured after overnight incubation by broth double-dilution method; type: functional; method in brief: as §1
Escherichia coli = assay: Antibacterial activity against Escherichia coli MC1061 measured after overnight incubation by broth double-dilution method; type: functional; method in brief: as §1
Klebsiella pneumoniae = assay: Antibacterial activity against Klebsiella pneumoniae ATCC 27736 measured after overnight incubation by broth double-dilution method; type: functional; method in brief: as §1
[13] = test system: Staphylococcus epidermidis; assay: Antibacterial activity against Staphylococcus epidermidis ATCC 12228 measured after overnight incubation by broth double-dilution method; type: functional; method in brief: as §2
Staphylococcus aureus [14] = assay: Antibacterial activity against methicillin-resistant Staphylococcus aureus NRS77 measured after overnight incubation by broth double-dilution method; type: functional; method in brief: as §1
Enterococcus = assay: Antibacterial activity against Vancomycin-resistant Enterococcus measured after overnight incubation by broth double-dilution method; type: functional; method in brief: as §1
Staphylococcus aureus [15] = assay: Antibacterial activity against methicillin-resistant Staphylococcus aureus USA100 measured after overnight incubation by broth double-dilution method; type: functional; method in brief: as §1
Staphylococcus aureus [16] = assay: Antibacterial activity against methicillin-resistant Staphylococcus aureus USA200 measured after overnight incubation by broth double-dilution method; type: functional; method in brief: as §1
Staphylococcus aureus [17] = assay: Antibacterial activity against methicillin-resistant Staphylococcus aureus S14 measured after overnight incubation by broth double-dilution method; type: functional; method in brief: as §1
Staphylococcus aureus [18] = assay: Antibacterial activity against methicillin-resistant Staphylococcus aureus S22 using 1 10^6CFU/ml measured after overnight incubation by broth double-dilution method; type: functional
Staphylococcus aureus [19] = assay: Antibacterial activity against methicillin-resistant Staphylococcus aureus G1 measured after overnight incubation by broth double-dilution method; type: functional; method in brief: as §1
Staphylococcus aureus [20] = assay: Antibacterial activity against methicillin-sensitive Staphylococcus aureus ATCC 25923 measured after overnight incubation by broth double-dilution method; type: functional; method in brief: as §1
Staphylococcus aureus [21] = assay: Antibacterial activity against methicillin-resistant Staphylococcus aureus C19 measured after overnight incubation by broth double-dilution method; type: functional; method in brief: as §1
Staphylococcus aureus [22] = assay: Antibacterial activity against methicillin-resistant Staphylococcus aureus C1 measured after overnight incubation by broth double-dilution method; type: functional; method in brief: as §1
Staphylococcus aureus [23] = assay: Antibacterial activity against methicillin-resistant Staphylococcus aureus USA300 measured after overnight incubation by broth double-dilution method; type: functional; method in brief: as §1
Staphylococcus aureus [24] = assay: Antibacterial activity against methicillin-resistant Staphylococcus aureus USA600 measured after overnight incubation by broth double-dilution method; type: functional; method in brief: as §1
Staphylococcus aureus [25] = assay: Antibacterial activity against methicillin-resistant Staphylococcus aureus G6 measured after overnight incubation by broth double-dilution method; type: functional; method in brief: as §1
Staphylococcus aureus [26] = assay: Antibacterial activity against methicillin-resistant Staphylococcus aureus G14 measured after overnight incubation by broth double-dilution method; type: functional; method in brief: as §1
Staphylococcus aureus [27] = assay: Antibacterial activity against methicillin-resistant Staphylococcus aureus S24 measured after overnight incubation by broth double-dilution method; type: functional; method in brief: as §1
Staphylococcus aureus [28] = assay: Antibacterial activity against methicillin-resistant Staphylococcus aureus 2 measured after overnight incubation by broth double-dilution method; type: functional; method in brief: as §1
[29] = test system: Mycolicibacterium smegmatis; assay: Antibacterial activity against Mycobacterium smegmatis MC2-155 measured after overnight incubation by broth double-dilution method; type: functional; details: str. MC2 155; method in brief: as §1
Staphylococcus aureus [30] = assay: Antibacterial activity against methicillin-resistant Staphylococcus aureus S22 measured after overnight incubation by broth double-dilution method; type: functional; method in brief: as §1
Acinetobacter baumannii = assay: Antibacterial activity against Acinetobacter baumannii ATCC 19606 measured after overnight incubation by broth double-dilution method; type: functional; method in brief: as §2
Enterococcus faecalis [31] = assay: Antibacterial activity against Enterococcus faecalis ATCC 29212 measured after overnight incubation by broth double-dilution method; type: functional; method in brief: as §2
Enterococcus faecium = assay: Antibacterial activity against Enterococcus faecium BM4105-RF measured after overnight incubation by broth double-dilution method; type: functional; method in brief: as §1
Staphylococcus aureus [32] = assay: Antibacterial activity against methicillin-resistant Staphylococcus aureus C7 measured after overnight incubation by broth double-dilution method; type: functional; method in brief: as §1
Staphylococcus aureus [33] = assay: Antibacterial activity against methicillin-resistant Staphylococcus aureus C16 measured after overnight incubation by broth double-dilution method; type: functional; method in brief: as §1
Salmonella enterica = assay: Antibacterial activity against Salmonella enterica ATCC 14028 measured after overnight incubation by broth double-dilution method; type: functional; method in brief: as §2
[34] = test system: Staphylococcus epidermidis; assay: Antibacterial activity against Staphylococcus epidermidis ATCC 35984 measured after overnight incubation by broth double-dilution method; type: functional; details: RP62A; method in brief: as §2
Listeria monocytogenes = assay: Antibacterial activity against Listeria monocytogenes ATCC 19115 measured after overnight incubation by broth double-dilution method; type: functional; method in brief: as §2
[35] = Cytotoxicity against mouse RBCs assessed as hemolysis up to […] measured after 1 hr; type: toxicity, Erythrocyte; details: mouse red blood cells, read-out: Activity
Enterococcus faecalis [36] = assay: Antibacterial activity against Enterococcus faecalis ATCC 49533 measured after overnight incubation by broth double-dilution method; type: functional; method in brief: as §2

CC(C)c1cccc(-n2sc3ccccc3c2=O)c1
MIC (Staphylococcus aureus [1]): 0.5 µg/mL (≈ 1.86 µM) | MIC (Staphylococcus aureus [2]): 0.5 µg/mL (≈ 1.86 µM) | MIC (Staphylococcus aureus [3]): 1 µg/mL (≈ 3.71 µM) | MIC (Staphylococcus aureus [4]): ≤ 0.25 µg/mL | MIC (Staphylococcus aureus [5]): ≤ 0.25 µg/mL | Activity (Mus musculus): Non-Toxic | MIC (Pseudomonas aeruginosa): > 125 µg/mL | MIC (Enterobacter cloacae): > 125 µg/mL | MIC (Staphylococcus aureus [6]): ≤ 0.25 µg/mL | MIC (Staphylococcus aureus [7]): ≤ 0.25 µg/mL | MIC (Staphylococcus aureus [8]): ≤ 0.25 µg/mL | Activity [9]: 50 - 60% | MIC (Staphylococcus aureus [10]): ≤ 0.25 µg/mL | Activity [11]: > 20% | MIC (Staphylococcus aureus [12]): 1 µg/mL (≈ 3.71 µM) | MIC (Escherichia coli): 15.6 µg/mL (≈ 57.9 µM) | MIC (Klebsiella pneumoniae): > 125 µg/mL | MIC [13]: > 125 µg/mL | MIC (Staphylococcus aureus [14]): 0.5 µg/mL (≈ 1.86 µM) | MIC (Enterococcus): ≤ 0.25 µg/mL | MIC (Staphylococcus aureus [15]): 0.5 µg/mL (≈ 1.86 µM) | MIC (Staphylococcus aureus [16]): 0.5 µg/mL (≈ 1.86 µM) | MIC (Staphylococcus aureus [17]): ≤ 0.25 µg/mL | Activity (Staphylococcus aureus [18]): Active | MIC (Staphylococcus aureus [19]): ≤ 0.25 µg/mL | MIC (Staphylococcus aureus [20]): 0.5 µg/mL (≈ 1.86 µM) | MIC (Staphylococcus aureus [21]): ≤ 0.25 µg/mL | MIC (Staphylococcus aureus [22]): ≤ 0.25 µg/mL | MIC (Staphylococcus aureus [23]): ≤ 0.25 µg/mL | MIC (Staphylococcus aureus [24]): ≤ 0.25 µg/mL | MIC (Staphylococcus aureus [25]): 0.5 µg/mL (≈ 1.86 µM) | MIC (Staphylococcus aureus [26]): 0.5 µg/mL (≈ 1.86 µM) | MIC (Staphylococcus aureus [27]): ≤ 0.25 µg/mL | MIC (Staphylococcus aureus [28]): ≤ 0.25 µg/mL | MIC [29]: 1 µg/mL (≈ 3.71 µM) | MIC (Staphylococcus aureus [30]): 1 µg/mL (≈ 3.71 µM) | MIC (Acinetobacter baumannii): 31.3 µg/mL (≈ 116 µM) | MIC (Enterococcus faecalis [31]): > 125 µg/mL | MIC (Enterococcus faecium): 3.9 µg/mL (≈ 14.5 µM) | MIC (Staphylococcus aureus [32]): ≤ 0.25 µg/mL | MIC (Staphylococcus aureus [33]): ≤ 0.25 µg/mL | MIC (Salmonella enterica): > 125 µg/mL | MIC [34]: 0.25 µg/mL (≈ 0.928 µM) | MIC (Listeria monocytogenes): 1 µg/mL (≈ 3.71 µM) | hemolysis at 1 h [35]: ≤ 20% | MIC (Enterococcus faecalis [36]): > 125 µg/mL

Source: ChEMBL document CHEMBL3864121, “Development of ebsulfur analogues as potent antibacterials against methicillin-resistant Staphylococcus aureus” (Bioorg Med Chem, 2016)
